Reference: ChEMBL document CHEMBL3046730, “Broad-spectrum antimicrobial activity in vitro of the synthetic peptide D4E1” (J Agric Food Chem, 2001)
pIC50: −log10 of the molar value. The source made the active and inactive calls. The calls are words filed in the database; no cut-off is given here.

Tests used:
[1] = system: Aspergillus flavus; assay: Antifungal activity against Aspergillus flavus 70-GFP assessed as reduction in spore germination at 12.5 uM after 8 hr by microscopic analysis relative to control; format: functional, organism-based
How it was run: (§1)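 Nongerminated A. flavus 70-GFP conidia (10⁶/mL) exposed to 0–25 µM peptide in 1% PDB, 8 h at 30 °C. Proportion of germinating conidia scored; GFP fluorescence microscopy (ex 480, em 530 nm). Experiment repeated twice; one-way ANOVA with Tukey separation.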

[2] = system: Rhizoctonia solani; assay: Antifungal activity against Rhizoctonia solani SRRC 1443 assessed as appearance of extracellular material surrounding hyphae at 20 uM after 48 hr by microscopic analysis; format: functional, organism-based
[3] = system: Aspergillus flavus; assay: Antifungal activity against Aspergillus flavus 70-GFP assessed as germ tube breakage at 12.5 uM after 8 hr by microscopic analysis relative to control; format: functional, organism-based
How it was run: (§2)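 A. flavus 70-GFP conidia (10⁶/mL) incubated 8 h at 30 °C with 0–25 µM peptide in 1% PDB. Germ tube and spore morphology examined by GFP fluorescence microscopy (excitation 480 nm, emission 530 nm). Repeated twice.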

[4] = system: Alternaria alternata; assay: Antifungal activity against Alternaria alternata SRRC 1107 after 24 to 48 hr; format: functional, organism-based
How it was run: (§3)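 Conidia harvested in 1% PDB (pH 6.0), diluted to 10⁵/mL and germinated before exposure to peptide in 1% PDB. Four 50 µL aliquots plated on PDA and colonies counted after 24–48 h. Percent mortality vs untreated control fitted by dose–response to give IC50; MIC = complete inhibition; each fungus tested at least twice.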

[5] = system: Aspergillus flavus; assay: Antifungal activity against Aspergillus flavus 70-GFP after 24 to 48 hr; format: functional, organism-based; how it was run: as §3
[6] = system: Aspergillus flavus; assay: Antifungal activity against Aspergillus flavus 70-GFP assessed as vacuolization in spores at 12.5 uM after 8 hr by microscopic analysis relative to control; format: functional, organism-based; how it was run: as §2
[7] = system: Fusarium graminearum; assay: Antifungal activity against Fusarium graminearum SRRC 1042 after 24 to 48 hr; format: functional, organism-based
How it was run: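 Conidia harvested in 1% PDB (pH 6.0), diluted to 10⁴ conidia/mL, pregerminated 8 h at 30 °C. Germinated conidia exposed to D4E1 in 1% PDB at 30 °C; four aliquots spread on PDA and colonies counted after 24–48 h at 30 °C. Percent mortality vs 0 µM control; IC50 from dose–response fit of two experiments; MIC = complete growth inhibition.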

[8] = system: Phytophthora cinnamomi; assay: Antifungal activity against Phytophthora cinnamomi after 48 hr by microplate assay; format: functional, organism-based
How it was run: (§4)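 Mycelia grown in 1% PDB 48 h at 28 °C, 90 rpm, blended, adjusted to ~10⁵ fragments/mL. Fragments incubated in 24-well plates with peptide at 2–40 µM final in 1% PDB, 2 mL total, 48 h at 90 rpm. MIC recorded as lowest concentration completely inhibiting growth; three replicate experiments.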

[9] = system: Cercospora kikuchii; assay: Antifungal activity against Cercospora kikuchii SRRC 1078 after 24 to 48 hr; format: functional, organism-based
How it was run: (§5)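 Conidia diluted to 10⁴/mL (Fusarium) or 10⁵/mL and germinated 8 h at 30 °C (A. flavus, Fusarium, P. italicum) or overnight at 22 °C. Four 50 µL aliquots spread on PDA, colonies counted after 24–48 h at 30 or 22 °C. Percent mortality vs untreated control fitted by dose–response to give IC50; MIC = complete inhibition; two experiments.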

[10] = system: Rhizoctonia solani; assay: Antifungal activity against Rhizoctonia solani SRRC 1443 after 48 hr by microplate assay; format: functional, organism-based; details: SRRC 1443, 48 h; how it was run: as §4
[11] = system: Globisporangium ultimum var. sporangiiferum; assay: Antifungal activity against Pythium ultimum var. sporangiiferum after 48 hr by microplate assay; format: functional, organism-based; how it was run: as §4
[12] = system: Aspergillus flavus; assay: Antifungal activity against Aspergillus flavus 70-W after 24 to 48 hr; format: functional, organism-based; how it was run: as §5
[13] = system: Aspergillus flavus; assay: Antifungal activity against Aspergillus flavus 70-GFP assessed as short germ tube at 25 uM after 8 hr by microscopic analysis relative to control; format: functional, organism-based; how it was run: as §2
[14] = system: Aspergillus flavus; assay: Antifungal activity against Aspergillus flavus 70-GFP assessed as thick germ tube at 25 uM after 8 hr by microscopic analysis relative to control; format: functional, organism-based; how it was run: as §2
[15] = system: Verticillium dahliae; assay: Antifungal activity against Verticillium dahliae SRRC 1030 after 24 to 48 hr; format: functional, organism-based; how it was run: as §5
[16] = system: Claviceps purpurea; assay: Antifungal activity against Claviceps purpurea SRRC 118 after 24 to 48 hr; format: functional, organism-based; how it was run: as §5
[17] = system: Aspergillus flavus; assay: Antifungal activity against Aspergillus flavus 70-GFP assessed as vacuolization in spores at 6 uM after 8 hr by microscopic analysis relative to control; format: functional, organism-based; how it was run: as §2
[18] = system: Phytophthora nicotianae; assay: Antifungal activity against Phytophthora parasitica after 48 hr by microplate assay; format: functional, organism-based; how it was run: as §4
[19] = system: Rhizoctonia solani; assay: Antifungal activity against Rhizoctonia solani SRRC 1443 assessed as rough hyphae at 20 uM after 48 hr by microscopic analysis; format: functional, organism-based
[20] = system: Berkeleyomyces basicola; assay: Antifungal activity against Thielaviopsis basicola SRRC 1277 after 24 to 48 hr; format: functional, organism-based; how it was run: as §5
[21] = system: Fusarium oxysporum; assay: Antifungal activity against Fusarium oxysporum SRRC 187 after 24 to 48 hr; format: functional, organism-based; how it was run: as §5
[22] = system: Pseudomonas amygdali pv. tabaci; assay: Antibacterial activity against Pseudomonas syringae pv. tabaci after 24 to 48 hr; format: functional, organism-based
[23] = system: Rhizoctonia solani; assay: Antifungal activity against Rhizoctonia solani SRRC 1443 assessed as jagged hyphae at 20 uM after 48 hr by microscopic analysis; format: functional, organism-based
[24] = system: Penicillium italicum; assay: Antifungal activity against Penicillium italicum SRRC 2352 after 24 to 48 hr; format: functional, organism-based; how it was run: as §5
[25] = system: Aspergillus flavus; assay: Antifungal activity against Aspergillus flavus 70-GFP assessed as reduction in spore germination at 25 uM after 8 hr by microscopic analysis relative to control; format: functional; design: scale not given: the % may be the effect or the level left; how it was run: as §1
[26] = system: Rhizoctonia solani; assay: Antifungal activity against Rhizoctonia solani SRRC 1443 assessed as thin hyphae at 20 uM after 48 hr by microscopic analysis; format: functional, organism-based
[27] = system: Xanthomonas campestris; assay: Antibacterial activity against Xanthomonas citri subsp. malvacearum race 18 after 24 to 48 hr; format: functional, organism-based, Xanthomonas citri pv. malvacearum
How it was run: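 X. campestris pv. malvacearum race 18 grown overnight in nutrient broth at 28 °C, 225 rpm, then diluted to 10⁴ CFU/mL. Exposed to D4E1 for 60 min at 28 °C. Four aliquots plated on NB and colonies counted after 24–48 h at 28 °C. Percent mortality vs 0 µM control; IC50 from dose–response curve fit; MIC = complete inhibition; tested twice.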

[28] = system: Fusarium verticillioides; assay: Antifungal activity against Fusarium verticillioides SRRC 1082 after 24 to 48 hr; format: functional, organism-based; how it was run: as §5
[29] = system: Colletotrichum destructivum; assay: Antifungal activity against Colletotrichum destructivum ATCC 42492 after 24 to 48 hr; format: functional, organism-based; how it was run: as §5

With H-FKLRAKIKVRLRAKIKL-OH the Activity [1] was “Active”, the Activity [2] was “Active” and the Activity [3] was “Active”. It also gave a pIC50 [4] of 4.91, an MIC [4] of 25 µM and a pIC50 [5] of 4.96. For the same substance, the MIC [5] was 25 µM, the Activity [6] was “Active” and the pIC50 [7] was 5.68. The MIC [7] was 25 µM, the MIC [8] was 4.67 µM and the pIC50 [9] was 5.06. It also gave an MIC [9] of 25 µM, an MIC [10] of 26.7 µM and an MIC [11] of 13.3 µM. The pIC50 [12] was 5.11, the MIC [12] was 25 µM and the Activity [13] was “Active”. The Activity [14] was “Active”, the pIC50 [15] was 6.22 and the MIC [15] was 5.25 µM. For the same substance, the pIC50 [16] was 5.80, the MIC [16] was 20 µM and the Activity [17] was “Active”. For the same substance, the MIC [18] was 4.67 µM, the Activity [19] was “Active” and the pIC50 [20] was 6.28. It also gave an MIC [20] of 6 µM, a pIC50 [21] of 5.69 and an MIC [21] of 12.5 µM. For the same substance, the pIC50 [22] was 6.28, the MIC [22] was 2.25 µM and the Activity [23] was “Active”. For the same substance, the pIC50 [24] was 5.23, the MIC [24] was 25 µM and the Activity [25] was over 75%. For the same substance, the Activity [26] was “Active”, the pIC50 [27] was 6.72 and the MIC [27] was 1.25 µM. For the same substance, the pIC50 [28] was 6.06, the MIC [28] was 12.5 µM and the pIC50 [29] was 4.89. The MIC [29] was 25 µM.
